Screens as filed in PubChem.
In the library only some 3.8% were active in any assay of this set; here they are far more common.
KCNQ1 pot: potentiators or activators of human KCNQ1 potassium channel; P51787; CHO-K1 KCNQ1, thallium flux FluxOR fluorescence; stronger effect = higher value; B-score at 10 µM; hit rate 0.35% among 310,000;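 active = fluorescence ratio B-score, a plate-corrected score, at least three library SD, with initial intensity B-score within 5 SD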
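assay system = CHO-K1 cells stably expressing KCNQ1 | medium = assay buffer, equal DMSO in all wells | timing = 37 °C overnight plating, 90-min dark dye load, 20-min compound pretreatment | measured by = kinetic FluxOR thallium fluorescence, 10-s 1-Hz baseline, 110-s post-stimulus read | measure = fluorescence change relative to baseline, converted to B score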
KCNQ1 block: inhibitors of human KCNQ1 potassium channel; CHO-K1 KCNQ1, FluxOR thallium flux fluorescence; stronger effect = higher value; B-score at 10 µM; hit rate 1.3% among 310,000; AID 2642;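 active = compounds whose thallium flux B-score, printed positive for inhibition, exceeds three library SD while starting fluorescence stays within three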;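 also: channel opened by potassium depolarization with thallium stimulus after 20 min compound exposure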
KCNK9 inh: human KCNK9 channel inhibition; HEK293 KCNK9, FluxOR thallium flux fluorescence; stronger effect = lower value; B-score at 10 µM; hit rate 1.2% among 310,000;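 active = ratio B-score over 3 SD below the library mean, with starting fluorescence within 5 SD of its mean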;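 also: negative B-score means less thallium flux so channel inhibition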
hERG protect: hERG (human) protection from proarrhythmic block; Q12809; CHO-hERG, FluxOR thallium flux, dofetilide IC70 present; activation (rescue from dofetilide block), less the hit threshold, % at 10 µM; hit rate 0.51% among 310,000; AID 1511;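 active = activation above the mean of controls blocked by dofetilide plus 5 SD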;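 also: thallium influx through hERG after potassium depolarization seen as dye fluorescence rise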
Target sequence (Q12809 whole entry, looked up): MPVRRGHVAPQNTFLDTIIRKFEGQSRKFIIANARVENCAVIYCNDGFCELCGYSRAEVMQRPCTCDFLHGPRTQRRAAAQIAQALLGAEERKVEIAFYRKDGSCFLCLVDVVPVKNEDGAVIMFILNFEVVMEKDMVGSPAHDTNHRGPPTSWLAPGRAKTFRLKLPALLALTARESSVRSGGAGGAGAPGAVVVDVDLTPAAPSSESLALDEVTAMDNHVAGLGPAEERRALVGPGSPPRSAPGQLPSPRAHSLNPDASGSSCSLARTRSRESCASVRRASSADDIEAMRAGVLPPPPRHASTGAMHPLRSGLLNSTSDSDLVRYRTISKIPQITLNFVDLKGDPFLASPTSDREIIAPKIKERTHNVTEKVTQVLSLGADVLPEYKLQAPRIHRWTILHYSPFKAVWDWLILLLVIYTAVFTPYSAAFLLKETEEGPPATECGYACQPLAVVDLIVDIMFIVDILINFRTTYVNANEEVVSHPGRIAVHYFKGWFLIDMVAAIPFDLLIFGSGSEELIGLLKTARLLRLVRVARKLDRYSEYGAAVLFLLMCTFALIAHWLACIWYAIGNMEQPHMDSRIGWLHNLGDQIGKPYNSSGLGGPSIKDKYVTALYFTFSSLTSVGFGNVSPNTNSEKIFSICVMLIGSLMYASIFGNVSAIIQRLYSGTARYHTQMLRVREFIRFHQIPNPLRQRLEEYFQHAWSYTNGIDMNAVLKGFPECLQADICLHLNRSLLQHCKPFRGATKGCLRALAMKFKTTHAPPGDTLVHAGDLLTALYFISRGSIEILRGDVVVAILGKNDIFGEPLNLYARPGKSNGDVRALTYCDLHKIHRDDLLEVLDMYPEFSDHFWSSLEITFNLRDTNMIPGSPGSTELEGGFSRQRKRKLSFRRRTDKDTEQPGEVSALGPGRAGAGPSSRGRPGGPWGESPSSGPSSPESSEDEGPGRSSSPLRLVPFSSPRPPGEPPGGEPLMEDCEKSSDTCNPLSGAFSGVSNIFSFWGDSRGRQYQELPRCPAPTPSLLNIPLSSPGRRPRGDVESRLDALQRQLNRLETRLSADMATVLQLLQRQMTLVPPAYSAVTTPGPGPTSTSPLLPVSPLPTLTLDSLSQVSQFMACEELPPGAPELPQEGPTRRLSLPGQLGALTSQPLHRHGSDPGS
Kir21 block: blocks the mouse Kir2.1 inward-rectifier potassium channel | hit rate 0.85% among 310,000 | P35561 | HEK293-Kir2.1, FluxOR thallium flux fluorescence; stronger effect = lower value | B-score at 10 µM | AID 1672;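 active = fluorescence ratio B-score at or below minus 3 SD of library scores, with starting-brightness B-score within 2 SD, cut at about -4.2 in these data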;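 also: channel flux triggered by added potassium and thallium sulfate stimulus; B-score of peak minus minimum fluorescence over baseline after thallium stimulus; more negative B-score means stronger Kir2.1 block with less thallium influx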
KCNK3 inh: human KCNK3 channel inhibition, primary screen; CHO-KCNK3 thallium flux, FluxOR fluorescence; stronger effect = lower value; B-score at 10 µM; hit rate 0.84% among 340,000;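 active = B-score under library mean minus 4 SD, starting fluorescence ratio at most library mean plus 5 SD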;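 also: more negative B-score means stronger inhibition of thallium flux through KCNK3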
KCNK3 confirm: human KCNK3 channel inhibition, confirmation assay; CHO-KCNK3 thallium flux, FluxOR fluorescence; 0% buffer, 100% carvedilol maximal block; ratio percent of control, % at 10 µM; shares compounds with KCNK3 inh; hit rate 99% among 2,400;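 active = ratio percent of control, averaged over triplicates, above buffer control mean plus 5 SD, cut at about 64% in these data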;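 also: ratio is the fluorescence rise from min to max over baseline after thallium stimulus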
KCNK3 uninduced: KCNK3 inhibitor counter-screen hit in non-induced cells. shares compounds with KCNK3 inh. non-induced KCNK3 parental cells, FluxOR thallium flux; stronger effect = lower value. thallium flux ratio (lower = more inhibition) at 10 µM. hit rate 40% among 2,400. AID 651747;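 active = thallium flux ratio, averaged over three wells, more than 5 SD below the buffer control mean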;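 also: host cells are CHO cells without KCNK3 induction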
A number is an active result; – = inactive; · = no result shown.

SMILES	KCNQ1 pot	KCNQ1 block	KCNK9 inh	hERG protect	Kir21 block	KCNK3 inh	KCNK3 confirm	KCNK3 uninduced
CCOc1ccc(-n2cnnn2)cc1S(=O)(=O)Nc1c(C)cccc1C	–	–	–	–	–	–	·	·
Cc1[nH]c2ccccc2c1CCN(Cc1cccnc1)C(=S)Nc1ccc(F)cc1	–	–	–	–	–	-10	92	0.15
COc1cc(C2C3=C(CCCC3=O)Nc3[nH]n(-c4ccccc4)c(=O)c32)ccc1O (configuration not stated)	·	·	·	·	·	–	·	·
CCOP(=O)(OCC)c1nc(-c2ccc(C)cc2)oc1N1CCOCC1	–	–	–	–	–	–	·	·
O=C(NC1CCCCC1)C(c1ccccc1)N(Cc1ccco1)C(=O)Cn1cnc2ccccc21 (configuration not stated)	–	–	–	–	–	–	·	·
CCOc1ccc(C(=O)c2cnc3ccccc3c2N2CCN(CC)CC2)cc1	–	–	–	–	–	–	·	·
N#Cc1c(SCc2ccccc2)sc(C(=O)c2ccccc2)c1N	–	–	–	–	–	–	·	·
COc1ccccc1CN(C)CC(=O)Nc1cccc2ccccc12	–	–	–	–	–	–	·	·
Cc1ccc2c(C)c(C(=O)N(Cc3ccncc3)CC3CCCO3)oc2c1C (configuration not stated)	–	–	–	–	–	–	·	·
CCOC(=O)CN1C(=O)N[C@@H](c2cccs2)C(C(=O)OC)=C1C	–	–	–	–	–	–	·	·
CCOCCCNC(=O)c1ccc(NC(=O)C2CCCO2)cc1 (configuration not stated)	–	–	–	–	–	–	·	·
N#Cc1ccccc1Sc1ccccc1C(=O)OCc1nnc(-c2ccccc2)o1	–	–	–	–	–	-9.9	78	–
COc1cc(C2Sc3ccccc3NC3=C2C(=O)OC3)cc(OC)c1OC (configuration not stated)	–	–	–	–	–	–	·	·
CCCN1C(=O)/C(=C/c2cc(C)n(C)c2C)SC1=Nc1ccc(OC)cc1	–	–	–	–	–	-11	101	0.15
COCc1cc(C)nc(SCc2ccc(Br)cc2)c1C#N	–	–	–	–	–	-11	106	–
Cc1c(N=C(N)/N=C(\N)Nc2ccccc2)c(=O)n(-c2ccccc2)n1C	–	–	–	–	–	–	·	·
CCOC(=O)c1c(C)[nH]c(C)c1C(=O)COC(=O)[C@@H](NC(=O)c1ccccc1OCC)C(C)C	–	–	–	–	–	-9.1	104	–
Cc1cc(-c2ccccc2)nc(N/N=C/c2ccco2)n1	–	–	–	–	–	–	·	·
O=S(=O)(N/N=C1/CC(c2ccccc2)Oc2ccccc21)c1ccc(Br)cc1 (configuration not stated)	–	–	–	–	–	–	·	·
COc1ccccc1Oc1ccc(S(=O)(=O)N2CCCCC2C)cc1 (configuration not stated)	–	–	–	–	–	-12	108	0.16
CC(=O)Nc1cccc(-c2nc3ccccc3[nH]2)c1	–	–	–	–	–	–	·	·
O=C1c2cccc3cccc(c23)C(=O)N1CC1CCN(CC(O)COc2ccc3ccccc3c2)CC1 (configuration not stated)	–	–	–	–	–	-9.9	101	0.15
COCc1cc(C)nc(SCc2ccc(Cl)cc2)c1C#N	–	–	–	–	–	-11	96	0.15
CC(CC(=O)O)CC(=O)Nc1cccc([N+](=O)[O-])c1 (configuration not stated)	–	–	–	–	–	–	·	·
Cc1c(NC(=O)c2cc(-c3ccc(F)cc3)nc3ccccc23)c(=O)n(-c2ccccc2)n1C	·	·	·	·	·	–	·	·
SMILES	KCNQ1 pot	KCNQ1 block	KCNK9 inh	hERG protect	Kir21 block	KCNK3 inh	KCNK3 confirm	KCNK3 uninduced
CCc1c(-c2ccccc2)nc2nc(C)c(C)nn12	–	–	–	–	–	-8.9	104	0.14
CCCCc1nc(NCCNC(=O)c2ccccc2)c(C#N)c2c1CSC(C)(C)C2	–	–	–	–	–	-10	136	0.11
Cc1ccccc1-n1nnnc1SCc1ncc(-c2ccccc2)o1	–	–	–	–	–	-9.4	99	–
CC1Cc2ccccc2N1Cc1cccc([N+](=O)[O-])c1 (configuration not stated)	–	–	–	–	–	-13	109	–
N=c1oc2ccc([N+](=O)[O-])cc2cc1C(=O)NCc1ccccc1	–	–	–	–	–	–	·	·
CCOC(=O)/C(N=Nc1c(C)n(C)n(-c2ccccc2)c1=O)=C(/O)c1ccccc1	–	–	–	–	–	-8.9	109	–
Cc1onc(-c2ccc(Cl)cc2Cl)c1-c1csc(COc2ccccc2)n1	–	–	–	–	–	-9.6	101	0.15
O=C(Nc1ccc(Cl)cc1)N1CCC(c2nc(-c3ccccc3Cl)no2)CC1	–	–	–	–	–	-8.7	108	0.14
O=C(NCCNC(=O)c1cnccn1)c1cccc(Cl)c1	–	–	–	–	–	–	·	·
COc1ccc(C(c2nnnn2Cc2ccccc2)N2CCN(C(=O)c3ccco3)CC2)cc1OC (configuration not stated)	–	–	–	–	–	–	·	·
CCOC(=O)c1c(NC(=O)C2CCCO2)sc(C)c1C (configuration not stated)	–	–	–	–	–	-11	109	–
O=S(=O)(Nc1ccccc1F)c1ccc(Cl)nc1	·	·	·	·	·	–	·	·
COc1ccc(CN(C)C(=O)Cn2ccc(NC(=O)OCc3ccccc3)nc2=O)cc1OC	·	·	·	·	·	–	·	·
CCOC(=O)CCSc1nc(C(C)(C)C)cc(C(F)(F)F)c1C#N	–	6	–	–	–	-8.9	131	0.13
Cc1ccc(CNC(=O)CCS(=O)(=O)c2ccc3nc(C)sc3c2)cc1	–	–	–	–	–	–	·	·
CCC1=C(c2ccc(C)cc2)S(=O)(=O)N=C1N1CCC(C(=O)NCCCN2CCCCC2C)CC1 (configuration not stated)	–	–	–	–	–	–	·	·
CCCCC(=O)Nc1cccc(-c2nnc(-c3ccccc3)o2)c1	–	–	-6.7	–	–	–	123	–
COCC1CCN(C(=O)c2cc(COc3ccccc3SC)on2)C1 (configuration not stated)	–	–	–	–	–	–	·	·
CCOC(=O)c1c(CSCc2ccccc2)oc2ccc(O)c(CN(C)C)c12	–	–	–	–	–	-9.3	123	–
O=C(Nc1cccc(Cl)c1)OC1CCCCc2cccnc21 (configuration not stated)	–	–	–	–	–	-9.3	116	–
CCCc1cc(NCCCn2ccnc2)n2nc(C)c(-c3ccccc3)c2n1	–	–	–	–	–	-8.8	109	0.15
